Laboratory results as given in ChEMBL document CHEMBL1914430, “Synthesis of some new 1,3,5-trisubstituted pyrazolines bearing benzene sulfonamide as anticancer and anti-inflammatory agents” (Bioorg Med Chem Lett, 2011).

Columns and labels:
Assay type in all cases: functional
[1] = test system: NCI-H522; assay: Anticancer activity against human NCI-H522 cells assessed as cellular growth at 10 uM
How it was run: (§1)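 Primary single-dose screen at 10⁻⁵ M, run under the NCI Drug Evaluation Branch protocol against the full panel of about 60 human tumour lines. The lines come from leukaemia, melanoma, lung, colon, CNS, ovarian, renal, prostate and breast cancers. Read-out is cellular growth.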

[2] = test system: MDA-MB-468; assay: Anticancer activity against human MDA-MB-468 cells assessed as cellular growth at 10 uM; how it was run: as §1
[3] = test system: TK-10; assay: Anticancer activity against human TK10 cells assessed as cellular growth at 10 uM
How it was run: (§2)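 NCI primary one-dose screen at 10⁻⁵ M against the ~60 human tumour cell line panel (leukemia, melanoma, lung, colon, CNS, ovarian, renal, prostate, breast). Read-out is cellular growth.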

[4] = test system: OVCAR-8; assay: Anticancer activity against human OVCAR8 cells assessed as cellular growth at 10 uM; how it was run: as §1
[5] = test system: SF-295; assay: Anticancer activity against human SF295 cells assessed as cellular growth at 10 uM; how it was run: as §1
[6] = test system: HCC 2998; assay: Anticancer activity against human HCC2998 cells assessed as cellular growth at 10 uM
How it was run: (§3)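 Primary one-dose screen at 10⁻⁵ M, run per the NCI Drug Evaluation Branch protocol on the full panel of about 60 human tumor lines. The panel covers nine cancer types: leukemia, melanoma, lung, colon, CNS, ovarian, renal, prostate and breast.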

[7] = test system: UACC-257; assay: Anticancer activity against human UACC257 cells assessed as cellular growth at 10 uM; how it was run: as §2
[8] = test system: SNB-19; assay: Anticancer activity against human SNB19 cells assessed as cellular growth at 10 uM; how it was run: as §1
[9] = test system: DU-145; assay: Anticancer activity against human DU145 cells assessed as cellular growth at 10 uM; how it was run: as §3
[10] = test system: COLO 205; assay: Anticancer activity against human COLO205 cells assessed as cellular growth at 10 uM; how it was run: as §3
[11] = test system: SW-620; assay: Anticancer activity against human SW620 cells assessed as cellular growth at 10 uM; how it was run: as §2
[12] = test system: IGROV-1; assay: Anticancer activity against human IGROV1 cells assessed as cellular growth at 10 uM; how it was run: as §3
[13] = test system: MDA-MB-435; assay: Anticancer activity against human MDA-MB-435 cells assessed as cellular growth at 10 uM; how it was run: as §3
[14] = test system: KM12; assay: Anticancer activity against human KM12 cells assessed as cellular growth at 10 uM; how it was run: as §3
[15] = Anticancer activity against human Hs 578T cells assessed as cellular growth at 10 uM; how it was run: as §3
[16] = test system: EKVX; assay: Anticancer activity against human EKVX cells assessed as cellular growth at 10 uM; how it was run: as §3
[17] = test system: SF-268; assay: Anticancer activity against human SF268 cells assessed as cellular growth at 10 uM; how it was run: as §1
[18] = test system: OVCAR-4; assay: Anticancer activity against human OVCAR4 cells assessed as cellular growth at 10 uM; how it was run: as §1
[19] = test system: M14; assay: Anticancer activity against human M14 cells assessed as cellular growth at 10 uM; how it was run: as §3
[20] = test system: Rattus norvegicus; assay: Antiinflammatory activity in Wistar rat assessed as inhibition of carrageenan-induced hind paw edema at 20 mg/kg, po administered 30 mins before carrageenan challenge measured after 3 hrs by plethysmometer
How it was run: (§4)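 Wistar rats of either sex, 150–175 g, fasted 16 h, n = 6 per group. Compound given orally at 20 mg/kg as a suspension in 1% CMC in water (10 mL/kg); controls got vehicle only. After 30 min, 0.1 mL of 1% carrageenan in saline was injected subplantar into the left hind paw. Paw volume was measured by plethysmometer at 0, 3 and 5 h. Inhibition = (1 − Vt/Vc) × 100, reported as mean ± SEM.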

[21] = test system: U-251; assay: Anticancer activity against human U251 cells assessed as cellular growth at 10 uM; how it was run: as §2
[22] = test system: UO-31; assay: Anticancer activity against human UO31 cells assessed as cellular growth at 10 uM; how it was run: as §2
[23] = test system: RPMI-8226; assay: Anticancer activity against human RPMI8226 cells assessed as cellular growth at 10 uM; how it was run: as §1
[24] = test system: SK-MEL-2; assay: Anticancer activity against human SK-MEL-2 cells assessed as cellular growth at 10 uM; how it was run: as §1
[25] = test system: NCI-H322M; assay: Anticancer activity against human NCI-H322M cells assessed as cellular growth at 10 uM; how it was run: as §1
[26] = test system: BT-549; assay: Anticancer activity against human BT549 cells assessed as cellular growth at 10 uM; how it was run: as §3
[27] = test system: SK-OV-3; assay: Anticancer activity against human SKOV3 cells assessed as cellular growth at 10 uM; how it was run: as §1
[28] = test system: MDA-MB-231; assay: Anticancer activity against human MDA-MB-231 cells assessed as cellular growth at 10 uM; how it was run: as §3
[29] = test system: HT-29; assay: Anticancer activity against human HT-29 cells assessed as cellular growth at 10 uM; how it was run: as §3
[30] = test system: SK-MEL-5; assay: Anticancer activity against human SK-MEL-5 cells assessed as cellular growth at 10 uM; how it was run: as §1
[31] = test system: RXF 393; assay: Anticancer activity against human RXF393 cells assessed as cellular growth at 10 uM; how it was run: as §1
[32] = test system: T47D; assay: Anticancer activity against human T47D cells assessed as cellular growth at 10 uM; how it was run: as §2
[33] = test system: SK-MEL-28; assay: Anticancer activity against human SK-MEL-28 cells assessed as cellular growth at 10 uM; how it was run: as §1
[34] = test system: NCI/ADR-RES; assay: Anticancer activity against human NCI/ADR-RES cells assessed as cellular growth at 10 uM; how it was run: as §1
[35] = test system: Rattus norvegicus; assay: Antiinflammatory activity in Wistar rat assessed as inhibition of carrageenan-induced hind paw edema at 20 mg/kg, po administered 30 mins before carrageenan challenge measured after 5 hrs by plethysmometer; how it was run: as §4
[36] = test system: A549; assay: Anticancer activity against human A549 cells assessed as cellular growth at 10 uM; how it was run: as §3
[37] = test system: MCF7; assay: Anticancer activity against human MCF7 cells assessed as cellular growth at 10 uM; how it was run: as §3
[38] = test system: A498; assay: Anticancer activity against human A498 cells assessed as cellular growth at 10 uM; how it was run: as §3
[39] = test system: SN12C; assay: Anticancer activity against human SN12C cells assessed as cellular growth at 10 uM; how it was run: as §1
[40] = test system: SNB-75; assay: Anticancer activity against human SNB75 cells assessed as cellular growth at 10 uM; how it was run: as §1
[41] = test system: OVCAR-3; assay: Anticancer activity against human OVCAR3 cells assessed as cellular growth at 10 uM; how it was run: as §1
[42] = test system: HCT-15; assay: Anticancer activity against human HCT15 cells assessed as cellular growth at 10 uM; how it was run: as §3
[43] = test system: SF-539; assay: Anticancer activity against human SF539 cells assessed as cellular growth at 10 uM; how it was run: as §1
[44] = test system: ACHN; assay: Anticancer activity against human ACHN cells assessed as cellular growth at 10 uM; how it was run: as §3
[45] = test system: HOP-92; assay: Anticancer activity against human HOP92 cells assessed as cellular growth at 10 uM; how it was run: as §3
[46] = test system: NCI-H460; assay: Anticancer activity against human NCI-H460 cells assessed as cellular growth at 10 uM; how it was run: as §1
[47] = test system: OVCAR-5; assay: Anticancer activity against human OVCAR5 cells assessed as cellular growth at 10 uM; how it was run: as §1
[48] = test system: Malme-3M; assay: Anticancer activity against human MALME-3M cells assessed as cellular growth at 10 uM; how it was run: as §3
[49] = test system: HCT-116; assay: Anticancer activity against human HCT116 cells assessed as cellular growth at 10 uM; how it was run: as §3
[50] = test system: NCI-H23; assay: Anticancer activity against human NCI-H23 cells assessed as cellular growth at 10 uM; how it was run: as §1
[51] = test system: 786-0; assay: Anticancer activity against human 786-0 cells assessed as cellular growth at 10 uM; how it was run: as §3
[52] = test system: UACC-62; assay: Anticancer activity against human UACC62 cells assessed as cellular growth at 10 uM; how it was run: as §2
[53] = test system: PC-3; assay: Anticancer activity against human PC3 cells assessed as cellular growth at 10 uM; how it was run: as §1
[54] = test system: HOP-62; assay: Anticancer activity against human HOP62 cells assessed as cellular growth at 10 uM; how it was run: as §3
[55] = test system: LOX IMVI; assay: Anticancer activity against human LOXIMVI cells assessed as cellular growth at 10 uM; how it was run: as §3
[56] = test system: NCI-H226; assay: Anticancer activity against human NCI-H226 cells assessed as cellular growth at 10 uM; how it was run: as §1

SMILES: COc1ccc(C2CC(c3cc(Cl)c(C)cc3OC)=NN2c2ccc(S(N)(=O)=O)cc2)cc1OC (stereo not drawn)
- Activity [1]: 74.33%
- Activity [2]: 94.62%
- Activity [3]: 112.95%
- Activity [4]: 73.83%
- Activity [5]: 122.81%
- Activity [6]: 99.94%
- Activity [7]: 87.16%
- Activity [8]: 100.7%
- Activity [9]: 105.76%
- Activity [10]: 101.3%
- Activity [11]: 93.6%
- Activity [12]: 79.08%
- Activity [13]: 95.83%
- Activity [14]: 91.8%
- Activity [15]: 100.69%
- Activity [16]: 80.65%
- Activity [17]: 90.07%
- Activity [18]: 87.79%
- Activity [19]: 81.83%
- inhibition in vivo at 20 mg/kg [20]: 31.6%
- Activity [21]: 78.37%
- Activity [22]: 59.09%
- Activity [23]: 90.96%
- Activity [24]: 95.75%
- Activity [25]: 103.5%
- Activity [26]: 83.23%
- Activity [27]: 116.37%
- Activity [28]: 84.64%
- Activity [29]: 78.73%
- Activity [30]: 84.63%
- Activity [31]: 77.69%
- Activity [32]: 77.03%
- Activity [33]: 108.41%
- Activity [34]: 77.18%
- inhibition in vivo at 20 mg/kg [35]: 47.6%
- Activity [36]: 73.23%
- Activity [37]: 80.37%
- Activity [38]: 111.51%
- Activity [39]: 87.41%
- Activity [40]: 83.56%
- Activity [41]: 103.3%
- Activity [42]: 75.93%
- Activity [43]: 102.69%
- Activity [44]: 83.96%
- Activity [45]: 101.2%
- Activity [46]: 89.78%
- Activity [47]: 70.62%
- Activity [48]: 101.32%
- Activity [49]: 56.66%
- Activity [50]: 75.79%
- Activity [51]: 92.29%
- Activity [52]: 65.06%
- Activity [53]: 52.25%
- Activity [54]: 87.79%
- Activity [55]: 77.92%
- Activity [56]: 81.27%

SMILES: COc1cc(C)c(Cl)cc1C1=NN(c2ccc(S(N)(=O)=O)cc2)C(c2cc(OC)c(OC)c(OC)c2)C1 (stereo not drawn)
- inhibition in vivo at 20 mg/kg [20]: 34.2%
- inhibition in vivo at 20 mg/kg [35]: 21.4%
